Results reported in ChEMBL document CHEMBL1142981, “Identification and synthesis of a novel selective partial PPARdelta agonist with full efficacy on lipid metabolism in vitro and in vivo” (J Med Chem, 2007).
Each block holds one molecule with its values, some of them ahead of it.

Assays:
[1] = Clearance in Sprague-Dawley rat at 0.20 mg/kg, iv; format: ADME, organism-based; set-up: dose 0.2 mg/kg, route intravenous; conditions: in vivo, 0.2 mg/kg
Method in brief: (§1)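 Male SD rats dosed once i.v. or p.o. (n = 8 per route), vehicle 5% ethanol, 10% HPCD, phosphate buffer pH 7.5-8.0. One animal sacrificed at each of 5, 15, 30, 60, 90, 120, 240 and 360 min; EDTA plasma analysed by high turbulence LC-MS/MS. Each data point represents one animal.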

[2] = Volume of distribution in Sprague-Dawley rat at 0.20 mg/kg, iv; format: ADME, organism-based; set-up: dose 0.2 mg/kg, route intravenous; conditions: in vivo, 0.2 mg/kg, read-out: Vss
Method in brief: (§2)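 Male SD rats received a single p.o. or i.v. dose (n = 8 per route) in 5% ethanol, 10% HPCD and phosphate buffer, pH 7.5-8.0. At 5, 15, 30, 60, 90, 120, 240 and 360 min one rat was sacrificed per time point. EDTA plasma was assayed by high turbulence LC-MS/MS. Cmax and bioavailability were taken from oral dosing; volume of distribution is at steady state.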

[3] = Half life in Sprague-Dawley rat at 0.45 mg/kg, po; format: ADME, organism-based; set-up: dose 0.45 mg/kg, route oral; conditions: in vivo
Method in brief: (§3)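 Male SD rats, single oral dose in 5% ethanol/10% HPCD/phosphate buffer pH 7.5-8.0, n = 8. One animal was killed at each of 5, 15, 30, 60, 90, 120, 240 and 360 min. EDTA plasma was analysed by turbulent-flow LC-MS/MS. Cmax, half-life and oral bioavailability were taken from the plasma curves, with bioavailability using a parallel i.v. arm.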

[4] = target: T1, Peroxisome proliferator-activated receptor alpha (Homo sapiens) (UniProt Q07869); experiment: Activity at human liver PPAR alpha expressed in HEK293 cells by GAL4 transactivation assay relative to NNC61-4655; format: cell-based
T1 sequence (whole entry): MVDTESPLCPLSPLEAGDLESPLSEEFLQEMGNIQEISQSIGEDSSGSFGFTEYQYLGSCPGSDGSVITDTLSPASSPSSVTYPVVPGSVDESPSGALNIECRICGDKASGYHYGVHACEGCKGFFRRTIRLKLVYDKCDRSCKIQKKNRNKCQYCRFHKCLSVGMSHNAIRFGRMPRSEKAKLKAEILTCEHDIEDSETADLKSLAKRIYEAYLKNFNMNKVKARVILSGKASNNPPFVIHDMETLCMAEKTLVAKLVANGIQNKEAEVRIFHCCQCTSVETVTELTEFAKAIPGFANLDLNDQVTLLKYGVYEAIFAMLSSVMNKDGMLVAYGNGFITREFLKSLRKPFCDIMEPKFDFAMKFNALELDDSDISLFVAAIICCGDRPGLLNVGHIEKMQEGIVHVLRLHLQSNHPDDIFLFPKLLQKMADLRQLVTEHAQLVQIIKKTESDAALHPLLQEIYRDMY

[5] = tested on: L6; experiment: Effect on fatty acid oxidation in rat L6 cells; format: functional, cell-based
Method in brief: (§4)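 Rat L6 myoblasts differentiated 5 days in 2% serum, then treated 42 h with compound (refreshed at 24 h), followed by 6 h with 0.4 mM palmitate containing [9,10-3H]-palmitic acid on 2% fatty-acid-free BSA. Stopped with 10% TCA; released 3H-H2O collected by overnight equilibration at 50 °C and counted.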

[6] = tested on: L6; experiment: Effect on increase in fatty acid oxidation in rat L6 cells relative to GW-501516; format: functional; set-up: concentration or dose not given beside the values; method in brief: as §4
[7] = Plasma Cmax in Sprague-Dawley rat at 0.45 mg/kg, po; format: ADME, organism-based; set-up: dose 0.45 mg/kg, route oral; method in brief: as §3
[8] = Oral bioavailability in Sprague-Dawley rat at 0.45 mg/kg; format: ADME, organism-based; conditions: in vivo; method in brief: as §3
[9] = target: T2, Peroxisome proliferator-activated receptor delta (Homo sapiens, UniProt Q03181)
T2 sequence (Q03181 whole entry): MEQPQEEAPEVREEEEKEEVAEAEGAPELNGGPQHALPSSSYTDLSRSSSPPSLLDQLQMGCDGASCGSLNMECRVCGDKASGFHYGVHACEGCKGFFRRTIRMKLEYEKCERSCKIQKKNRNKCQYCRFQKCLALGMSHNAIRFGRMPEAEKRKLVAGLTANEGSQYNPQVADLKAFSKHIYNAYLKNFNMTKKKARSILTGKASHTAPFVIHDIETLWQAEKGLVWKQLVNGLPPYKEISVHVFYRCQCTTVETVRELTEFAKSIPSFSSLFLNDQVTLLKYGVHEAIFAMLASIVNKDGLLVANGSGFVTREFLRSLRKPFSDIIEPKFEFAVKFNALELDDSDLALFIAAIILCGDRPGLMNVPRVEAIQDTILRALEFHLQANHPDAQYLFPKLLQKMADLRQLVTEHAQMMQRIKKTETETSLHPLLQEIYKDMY

[10] = Oral bioavailability in Sprague-Dawley rat at 2.13 mg/kg; format: ADME, organism-based; conditions: in vivo; method in brief: as §2
[11] = Clearance in Sprague-Dawley rat at 1.09 mg/kg, iv; format: ADME, organism-based; set-up: dose 1.09 mg/kg, route intravenous; conditions: in vivo; method in brief: as §1
[12] = Volume of distribution in Sprague-Dawley rat at 1.09 mg/kg, iv; format: ADME, organism-based; set-up: dose 1.09 mg/kg, route intravenous; conditions: in vivo, read-out: Vss; method in brief: as §2
[13] = Half life in Sprague-Dawley rat at 2.13 mg/kg, po; format: ADME, organism-based; set-up: dose 2.13 mg/kg, route oral; conditions: in vivo; method in brief: as §1
[14] = target: T3, Peroxisome proliferator-activated receptor delta (Mus musculus) (UniProt P35396); experiment: Agonist activity at mouse PPAR delta expressed in HEK293 cells by PPAR-GAL4 transactivation assay; format: functional, cell-based
T3 sequence (whole entry): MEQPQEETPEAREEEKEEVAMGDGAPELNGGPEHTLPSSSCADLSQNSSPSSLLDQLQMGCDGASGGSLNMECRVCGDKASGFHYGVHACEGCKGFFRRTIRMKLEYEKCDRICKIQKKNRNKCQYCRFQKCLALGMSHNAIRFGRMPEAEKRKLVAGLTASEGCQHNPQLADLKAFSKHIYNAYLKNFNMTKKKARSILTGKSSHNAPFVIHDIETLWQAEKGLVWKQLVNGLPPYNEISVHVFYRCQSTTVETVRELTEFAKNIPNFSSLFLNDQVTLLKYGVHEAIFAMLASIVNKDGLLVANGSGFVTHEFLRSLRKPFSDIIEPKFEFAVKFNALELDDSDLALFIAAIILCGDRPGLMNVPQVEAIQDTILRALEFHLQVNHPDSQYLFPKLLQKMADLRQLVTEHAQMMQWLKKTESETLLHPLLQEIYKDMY

[15] = tested on: Mus musculus; experiment: Decrease in insulin level in human ApoB100/CETP transgenic mouse at 6 mg/kg, po after 6 weeks by ELISA relative to control; format: functional; set-up: scale not given: the % may be the effect or the level left
[16] = tested on: Mus musculus; experiment: Decrease in total cholesterol level in human ApoB100/CETP transgenic mouse at 6 mg/kg, po after 6 weeks relative to control; format: functional; set-up: scale not given: the % may be the effect or the level left
[17] = tested on: Mus musculus; experiment: Increase in HDL level in human ApoB100/CETP transgenic mouse at 6 mg/kg, po after 6 weeks relative to control; format: functional
[18] = tested on: Mus musculus; experiment: Decrease in LDL level in human ApoB100/CETP transgenic mouse at 6 mg/kg, po after 6 weeks relative to control; format: functional; set-up: scale not given: the % may be the effect or the level left
[19] = Plasma Cmax in Sprague-Dawley rat at 2.13 mg/kg, po; format: ADME, organism-based; set-up: dose 2.13 mg/kg, route oral; method in brief: as §2
[20] = tested on: L6; experiment: Effect on increase in fatty acid oxidation in rat L6 cells relative to basal; format: functional; method in brief: as §4
[21] = tested on: Mus musculus; experiment: Decrease in triglycerides level in human ApoB100/CETP transgenic mouse at 6 mg/kg, po after 6 weeks relative to control; format: functional; set-up: scale not given: the % may be the effect or the level left
[22] = tested on: Mus musculus; experiment: Decrease in total ketone bodies level in human ApoB100/CETP transgenic mouse at 6 mg/kg, po after 6 weeks relative to control; format: functional; set-up: scale not given: the % may be the effect or the level left
[23] = tested on: Mus musculus; experiment: Decrease in glucose level in human ApoB100/CETP transgenic mouse at 6 mg/kg, po after 6 weeks relative to control; format: functional; set-up: scale not given: the % may be the effect or the level left
[24] = tested on: Mus musculus; experiment: Decrease in HbA1c level in human ApoB100/CETP transgenic mouse at 6 mg/kg, po after 6 weeks relative to control; format: functional; set-up: scale not given: the % may be the effect or the level left
[25] = target: T4, Peroxisome proliferator-activated receptor alpha (Homo sapiens, UniProt Q07869); experiment: Activity at human liver PPAR alpha expressed in HEK293 cells by PPAR-GAL4 transactivation assay; format: cell-based
T4 sequence (Q07869 whole entry): T1 sequence (whole entry)

[26] = Clearance in Sprague-Dawley rat at 1.08 mg/kg, iv; format: ADME, organism-based; set-up: dose 1.08 mg/kg, route intravenous; conditions: in vivo; method in brief: as §1
[27] = Volume of distribution in Sprague-Dawley rat at 1.08 mg/kg, iv; format: ADME, organism-based; set-up: dose 1.08 mg/kg, route intravenous; conditions: in vivo, read-out: Vss; method in brief: as §2
[28] = Half life in Sprague-Dawley rat at 2.29 mg/kg, po; format: ADME, organism-based; set-up: dose 2.29 mg/kg, route oral; conditions: in vivo; method in brief: as §1
[29] = target: T5, Peroxisome proliferator-activated receptor gamma (Homo sapiens, UniProt P37231); format: cell-based, HEK293
T5 sequence (P37231 whole entry): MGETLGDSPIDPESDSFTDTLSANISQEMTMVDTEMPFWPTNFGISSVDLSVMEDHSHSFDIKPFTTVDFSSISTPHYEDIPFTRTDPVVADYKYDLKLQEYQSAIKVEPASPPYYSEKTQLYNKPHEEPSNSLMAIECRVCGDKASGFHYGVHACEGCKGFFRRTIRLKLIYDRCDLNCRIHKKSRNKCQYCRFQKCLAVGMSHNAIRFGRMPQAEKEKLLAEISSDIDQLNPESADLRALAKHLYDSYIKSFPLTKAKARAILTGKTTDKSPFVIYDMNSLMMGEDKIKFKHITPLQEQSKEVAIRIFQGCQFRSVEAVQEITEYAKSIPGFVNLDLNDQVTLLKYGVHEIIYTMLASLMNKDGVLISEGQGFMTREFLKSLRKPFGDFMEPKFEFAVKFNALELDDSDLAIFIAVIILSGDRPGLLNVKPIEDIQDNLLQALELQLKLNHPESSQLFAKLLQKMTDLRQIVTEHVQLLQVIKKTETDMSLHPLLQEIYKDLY

[30] = Plasma Cmax in Sprague-Dawley rat at 2.29 mg/kg, po; format: ADME, organism-based; set-up: dose 2.29 mg/kg, route oral; method in brief: as §2
[31] = Oral bioavailability in Sprague-Dawley rat at 2.29 mg/kg; format: ADME, organism-based; conditions: in vivo; method in brief: as §2

SMILES: Cc1cc(SCc2sc(-c3ccc(C(F)(F)F)cc3)nc2C)ccc1OCC(=O)O [GW501516]
- bioavailability [10]: 136%
- clearance [11]: 0.42 L/h/kg
- Vd [12]: 1 L/kg
- half-life [13]: 10.2 h
- Activity [14]: 269%
- Activity [15]: 41%
- Activity [16]: 15%
- Activity [17]: 4%
- Activity [18]: 19%
- Efficacy [4]: 68%
- EC50 [5]: 0.006 µM
- Cmax [19]: 0.454 µg/mL
- Activity [20]: 120%
- Activity [21]: 14%
- Activity [22]: 49%
- Activity [23]: 4%
- Activity [24]: 13%

SMILES: CC(C)(Oc1ccc(C(=O)c2ccc(Cl)cc2)cc1)C(=O)O [FENOFIBRIC ACID]
- EC50 [25]: > 10 µM
- Efficacy [4]: > 94%
- EC50 [5]: 3 µM
- Activity [6]: 70%
- EC50 [9]: > 10 µM

SMILES: CCO[C@@H](Cc1ccc(OCC=C(c2ccc(Br)cc2)c2ccc(Br)cc2)cc1)C(=O)O
- clearance [26]: 1.28 L/h/kg
- Vd [27]: 2.3 L/kg
- half-life [28]: 1.42 h
- EC50 [25]: 0.39 µM
- Efficacy [4]: 93%
- EC50 [29]: 0.59 µM
- Cmax [30]: 0.554 µg/mL
- bioavailability [31]: 78%
- EC50 [9]: 0.54 µM

More lines, main results first:

- clearance [1]: 0.42 L/h/kg
- Vd [2]: 1.4 L/kg
- half-life [3]: 3.02 h
- Efficacy [4]: < 10%
- Cmax [7]: 0.241 µg/mL
- bioavailability [8]: 130%
- EC50 [9]: 2.3 µM
SMILES: O=C(O)Cc1ccc(OCC=C(c2ccc(Br)cc2)c2ccc(Br)cc2)c(Cl)c1
- EC50 [5]: 0.379 µM
- Activity [6]: 85%

- EC50 [25]: > 10 µM
- Efficacy [4]: > 12%
- EC50 [9]: 0.52 µM
SMILES: O=C(O)CCc1ccc(OCC=C(c2ccc(Br)cc2)c2ccc(Br)cc2)cc1
- EC50 [5]: 0.212 µM
- Activity [6]: 69%
